Data reported in ChEMBL document CHEMBL1140443, “Inhibitors of apoptosis in lymphocytes: synthesis and biological evaluation of compounds related to pifithrin-alpha” (J Med Chem, 2005).

How the values were obtained:
Mus musculus [1] = organism: Mus musculus; assay: Average percent survival of C57Bl/6 mice thymocytes from Dexamethasone (5 uM) induced apoptosis at 10 uM
[2] = Concentration for 95% confidence interval (CI) in dexamethasone-induced mice thymocytes; range 0.11-1.08 uM; assay type: functional, Mus musculus
In short: (§1)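 Thymocytes from young C57Bl/6 mice, cultured at 37 °C in 5% CO2 in RPMI 1640 with 10% FBS and penicillin/streptomycin, plated at 10⁷ cells/mL. Cells were preincubated 30 min with graded compound concentrations (DMSO stock), then given 5 μM dexamethasone for 6 h. Cells were stained 30 min with 40 nM DiOC6 and 5 μg/mL PI and read by flow cytometry; DiOC6-high/PI-low cells were scored viable. EC50 was taken from a nonlinear one-site fit, with its 95% confidence interval.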

Mus musculus [3] = organism: Mus musculus; assay: Concentration required to inhibit dexamethasone-induced death of mice thymocytes; assay type: functional, organism-based
In short: as §1

[4] = Concentration for 95% confidence interval (CI) in dexamethasone-induced mice thymocytes; range 3.07-5.28 uM; assay type: functional, Mus musculus
In short: as §1

[5] = Concentration for 95% confidence interval (CI) in dexamethasone-induced mice thymocytes; range 1.51-2.24 uM; assay type: functional, Mus musculus
In short: as §1

[6] = Concentration for 95% confidence interval (CI) in dexamethasone-induced mice thymocytes; range 3.45-4.69 uM; assay type: functional, Mus musculus
In short: as §1

[7] = Concentration for 95% confidence interval (CI) in dexamethasone-induced mice thymocytes; range 3.86-13.70 uM; assay type: functional, Mus musculus
In short: as §1

[8] = Concentration for 95% confidence interval (CI) in dexamethasone-induced mice thymocytes; range 2.86-6.89 uM; assay type: functional, Mus musculus
In short: as §1

[9] = Concentration for 95% confidence interval (CI) in dexamethasone-induced mice thymocytes; range 4.61-7.00 uM; assay type: functional, Mus musculus
In short: as §1

[10] = Concentration for 95% confidence interval (CI) in dexamethasone-induced mice thymocytes; range 3.26-8.82 uM; assay type: functional, Mus musculus
In short: as §1

[11] = Concentration for 95% confidence interval (CI) in dexamethasone-induced mice thymocytes; range 2.95-5.88 uM; assay type: functional, Mus musculus
In short: as §1

[12] = Concentration for 95% confidence interval (CI) in dexamethasone-induced mice thymocytes; range 4.08-8.01 uM; assay type: functional, Mus musculus
In short: as §1

[13] = Concentration for 95% confidence interval (CI) in dexamethasone-induced mice thymocytes; range 6.02-8.76 uM; assay type: functional, Mus musculus
In short: as §1

[14] = Concentration for 95% confidence interval (CI) in dexamethasone-induced mice thymocytes; range 8.49-12.32 uM; assay type: functional, Mus musculus
In short: as §1

[15] = Concentration for 95% confidence interval (CI) in dexamethasone-induced mice thymocytes; range 4.64-7.91 uM; assay type: functional, Mus musculus
In short: as §1

[16] = Concentration for 95% confidence interval (CI) in dexamethasone-induced mice thymocytes; range 2.78-5.16 uM; assay type: functional, Mus musculus
In short: as §1

[17] = Concentration for 95% confidence interval (CI) in dexamethasone-induced mice thymocytes; range 1.45-2.80 uM; assay type: functional, Mus musculus
In short: as §1

[18] = Concentration for 95% confidence interval (CI) in dexamethasone-induced mice thymocytes; range 3.95-5.75 uM; assay type: functional, Mus musculus
In short: as §1

[19] = Concentration for 95% confidence interval (CI) in dexamethasone-induced mice thymocytes; range 0.94-1.82 uM; assay type: functional, Mus musculus
In short: as §1

[20] = Concentration for 95% confidence interval (CI) in dexamethasone-induced mice thymocytes; range 4.08-13.75 uM; assay type: functional, Mus musculus
In short: as §1

[21] = Concentration for 95% confidence interval (CI) in dexamethasone-induced mice thymocytes; range 2.78-34.83 uM; assay type: functional, Mus musculus
In short: as §1

[22] = Concentration for 95% confidence interval (CI) in dexamethasone-induced mice thymocytes; range 0.95-1.57 uM; assay type: functional, Mus musculus
In short: as §1

[23] = Concentration for 95% confidence interval (CI) in dexamethasone-induced mice thymocytes; range 1.76-2.98 uM; assay type: functional, Mus musculus
In short: as §1

SMILES | Survival (Mus musculus [1]) | EC50 (Mus musculus [3]) | also measured
Oc1ccc(-c2cn3c4c(sc3n2)CCCC4)cc1 | 21% |  | 
Cc1ccc(C(=O)Cn2c(=O)oc(=O)c3ccccc32)cc1 | 28% |  | 
Brc1ccc(-c2cn3c(n2)sc2ccccc23)cc1 | 22% |  | 
CCOC(=O)Cn1c2c(sc1=N)CCCC2 | 27% |  | 
Cc1ccc(-c2nc3c4ccccc4ncn3n2)cc1 | 17% |  | 
Fc1ccc(-c2cn3c4c(sc3n2)CCCC4)cc1 | 33% |  | 
c1ccc2c(c1)sc1nc(-c3ccc(N4CCCC4)cc3)cn12 | 78% | 0.35 µM | CI [2]: 1.08 µM
Cc1ccc(C(=O)CSc2nc3ccccc3s2)cc1 | 16% |  | 
Clc1ccc(-c2cn3c4c(sc3n2)CCCC4)cc1 | 35% |  | 
Fc1cccc(-c2cn3c4c(sc3n2)CCCC4)c1 | 34% |  | 
Cc1ccc(-c2cn3c(n2)sc2cc(O)ccc23)cc1 | 19% |  | 
N=c1sc2c(n1CC(=O)c1ccc(-c3ccc4ccccc4c3)cc1)CCCC2 | 58% | 4.02 µM | CI [4]: 5.28 µM
CC(=O)N1C(c2ccc(C)cc2)N=C2c3ccccc3N=CN21 (stereo unspecified) | 23% |  | 
c1ccc2c(c1)sc1nc(-c3ccc(C4CCCC4)cc3)cn12 | 36% |  | 
N=c1sc2c(n1CC(=O)c1ccc(F)cc1)CCCC2 | 48% |  | 
CCN(CC)c1ccc(C(=O)Cn2c3c(sc2=N)CCCC3)cc1 | 70% | 1.84 µM | CI [5]: 2.24 µM
N#Cc1ccc(C(=O)Cn2c3c(sc2=N)CCCC3)cc1 | 40% |  | 
O=[N+]([O-])c1ccc(-c2cn3c4c(sc3n2)CCCC4)cc1 | 11% |  | 
c1ccc2cc(-c3ccc(-c4cn5c(n4)sc4ccccc45)cc3)ccc2c1 | 75% | 4.02 µM | CI [6]: 4.69 µM
N=c1sc2c(n1CC(=O)c1ccc([N+](=O)[O-])cc1)CCCC2 | 21% |  | 
Cc1ccc(/C=N/Nc2ncnc3ccccc23)cc1 | 23% |  | 

SMILES | Survival (Mus musculus [1]) | EC50 (Mus musculus [3]) | also measured
N=c1sc2c(n1CC(=O)c1ccc(Cl)c(Cl)c1)CCCC2 | 57% | 7.28 µM | CI [7]: 13.7 µM
Cc1ccc(C(=O)Cn2c(=N)oc3ccc(Cl)cc32)cc1 | 19% |  | 
Cc1ccc(-c2cn3cnc4ccccc4c3n2)cc1 | 26% |  | 
Cc1ccc(-c2cn3ccsc3n2)cc1 | 27% |  | 
Cc1ccc(C(=O)Cn2/c(=N/S(=O)(=O)c3ccccc3)sc3ccccc32)cc1 | 48% |  | 
N=c1sc2ccccc2n1CC(=O)c1ccc(C2CCCC2)cc1 | 33% |  | 
Cc1cn2c(n1)sc1ccccc12 | 22% |  | 
Cc1ccc(C(=O)Cn2c(=N)sc3ccccc32)cc1 | 21% | > 10 µM | 
C#CCn1c(=N)sc2ccccc21 | 23% |  | 
N#Cc1ccc(-c2cn3c4c(sc3n2)CCCC4)cc1 | 21% |  | 
COc1ccc2c(c1)sc1nc(-c3ccc(C)cc3)cn12 | 68% | 4.44 µM | CI [8]: 6.89 µM
Fc1ccc(-c2cn3c4c(sc3n2)CCCC4)cc1F | 44% |  | 
c1ccc(-c2cnc3sc4ccccc4n23)cc1 | 15% |  | 
FC(F)(F)c1ccc(-c2cn3c4c(sc3n2)CCCC4)cc1 | 27% |  | 
O=C(Oc1ccc(-c2cn3c4c(sc3n2)CCCC4)cc1)c1ccccc1 | 23% |  | 
Clc1ccc(-c2cn3c4c(sc3n2)CCCC4)cc1Cl | 36% |  | 
N=c1sc2c(n1CC(=O)c1ccc(Br)cc1)CCCC2 | 31% |  | 
[N-]=[N+]=Nc1ccc(C(=O)Cn2c3c(sc2=N)CCCC3)cc1 | 56% | 5.68 µM | CI [9]: 7 µM
Cc1ccc(-c2cn3c(n2)nc(Cl)c2ccccc23)cc1 | 46% |  | 
CSC(=N)NC(=O)c1ccccc1NCC(=O)c1ccc(C)cc1 | 31% |  | 
N=c1sc2c(n1CC(=O)c1ccc(Cl)cc1)CCCC2 | 59% | 5.37 µM | CI [10]: 8.82 µM

SMILES | Survival (Mus musculus [1]) | EC50 (Mus musculus [3]) | also measured
Clc1ccccc1-c1cn2c3c(sc2n1)CCCC3 | 37% |  | 
Cc1ccc(-c2csc3nc4ccccc4n23)cc1 | 48% |  | 
Cc1ccc(C(=O)Cn2c3c(sc2=N)CCCC3)cc1 | 72% | 4.16 µM | CI [11]: 5.88 µM
Cc1ccc(-c2nc3sc4ccccc4n3c2Br)cc1 | 24% |  | 
Brc1ccc(-c2cn3c4c(sc3n2)CCCC4)cc1 | 35% |  | 
N=c1sc2c(n1CC(=O)c1ccccc1Cl)CCCC2 | 65% | 5.72 µM | CI [12]: 8.01 µM
Cc1ccc(-c2cn3c(n2)sc2cc(N)ccc23)cc1 | 27% |  | 
COc1ccc(C(=O)Cn2c3c(sc2=N)CCCC3)cc1 | 66% | 7.54 µM | 
Cc1ccc(C(=O)Cn2c(=O)sc3ccccc32)cc1 | 30% |  | 
N=c1sc2c(n1CC(=O)c1ccc(F)c(F)c1)CCCC2 | 40% |  | 
N=c1sc2ccccc2n1CC(=O)c1ccc(-c2ccccc2)cc1 | 66% | 7.26 µM | CI [13]: 8.76 µM
Nc1ccc(-c2cn3c4c(sc3n2)CCCC4)cc1 | 18% |  | 
COc1ccc(-c2cn3c4c(sc3n2)CCCC4)cc1 | 28% |  | 
c1ccc(-c2cn3c(n2)sc2ccccc23)cc1 | 73% | 10.2 µM | CI [14]: 12.32 µM
[N-]=[N+]=Nc1ccc(-c2cn3c4c(sc3n2)CCCC4)cc1 | 50% |  | 
N=c1sc2c(n1CC(=O)c1ccccc1)CCCC2 | 59% | 6.06 µM | CI [15]: 7.91 µM
N=c1sc2ccccc2n1CC(=O)c1ccc(-c2ccc3ccccc3c2)cc1 | 62% | > 10 µM | 
c1ccc(-c2ccc(-c3cn4c5c(sc4n3)CCCC5)cc2)cc1 | 75% | 3.79 µM | CI [16]: 5.16 µM
Cc1ccc(C(=O)CSc2nc3ccccc3[nH]2)cc1 | 15% |  | 
Cc1ccc(C(=O)CNc2ncnc3ccccc23)cc1 | 32% |  | 
Cc1ccc(-c2cn3c4c(sc3n2)CCCC4)cc1 | 54% | 2.01 µM | CI [17]: 2.8 µM

SMILES | Survival (Mus musculus [1]) | EC50 (Mus musculus [3]) | also measured
N=c1sc2ccccc2n1Cc1ccccc1 | 20% |  | 
c1ccc2cc(-c3ccc(-c4cn5c6c(sc5n4)CCCC6)cc3)ccc2c1 | 57% | 4.77 µM | CI [18]: 5.75 µM
N=c1sc2c(n1CC(=O)c1ccc(N3CCCC3)cc1)CCCC2 | 77% | 1.31 µM | CI [19]: 1.82 µM
c1cc(N2CCCC2)ccc1-c1cn2c3c(sc2n1)CCCC3 | 50% | > 10 µM | 
c1ccc(-c2ccc(-c3cn4c(n3)sc3ccccc34)cc2)cc1 | 59% | 8.12 µM | CI [20]: 13.75 µM
N=c1sc2c(n1CC(=O)c1ccc(C(F)(F)F)cc1)CCCC2 | 36% |  | 
Cc1ccc(-c2nc3sc4c(n3c2Br)CCCC4)cc1 | 27% |  | 
N=c1sc2ccccc2n1CC(=O)c1ccccc1 | 20% |  | 
N=c1sc2ccccc2n1CC(=O)c1ccc(N2CCCC2)cc1 | 64% | 9.84 µM | CI [21]: 34.83 µM
Cc1ccc(C(=O)Cn2c3c(sc2=O)CCCC3)cc1 | 40% |  | 
N=c1sc2c(n1CC(=O)c1ccc(OC(=O)c3ccccc3)cc1)CCCC2 | 17% |  | 
N=c1sc2c(n1CC(=O)c1cccc(F)c1)CCCC2 | 54% | 9.69 µM | 
O=C(O)c1ccc(-c2cn3c4c(sc3n2)CCCC4)cc1 | 20% |  | 
Cc1ccc(C(=O)Cn2ccsc2=N)cc1 | 27% |  | 
Cc1ccc(-c2cn3c(n2)sc2cc(Br)ccc23)cc1 | 39% |  | 
Cc1ccc(-c2cn3c(n2)nc(O)c2ccccc23)cc1 | 28% |  | 
Cc1ccc(Cn2c(=N)sc3ccccc32)cc1 | 8% |  | 
Cc1ccc(-c2cn3c(n2)sc2ccccc23)cc1 | 73% | 1.22 µM | CI [22]: 1.57 µM
N=c1sc2c(n1CC(=O)c1ccc(-c3ccccc3)cc1)CCCC2 | 65% | 2.29 µM | CI [23]: 2.98 µM
c1ccc(-c2cn3c4c(sc3n2)CCCC4)cc1 | 19% |  | 
Cc1ccc(S(=O)(=O)Nc2nc3ccccc3s2)cc1 | 26% |  | 
